The results in this text go back to ChEMBL document CHEMBL3751842, “Novel triazolothiadiazines act as potent anticancer agents in liver cancer cells through Akt and ASK-1 proteins” (Bioorg Med Chem, 2016).

SMILES strings stand for the structures. Activity calls are given as the source filed them. No cut-off for these calls is given here.

Test [1] can be described thus: Cytotoxicity against human SNU475 cells assessed as growth inhibition after 72 hrs by sulforhodamine B assay. The class given is functional, cell-based, SNU-475. Conditions: Homo sapiens, SNU-475, 72 h; read-out: IC50. In short, it runs like this:
(§1)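 Cells were grown at 37°C, 5% CO2 in DMEM with 10% FBS. They were seeded at 1000–3000 cells/well, grown 24 h, then exposed to compound at 2.5–40 µM for 72 h. Cells were fixed in 10% TCA for 1 h at 4°C, stained with 0.4% SRB in 1% acetic acid for 10 min, and the dye solubilized in 10 mM Tris. Absorbance was read at 515 nm; runs were in triplicate; IC50 was calculated, with fits of R2 0.8–1 accepted.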
In general terms: Sulforhodamine B stains cellular protein and so reports cell mass.

For another test, the system named is HepG2. The test can be described thus: Cytotoxicity against human HepG2 cells assessed as growth inhibition after 72 hrs by sulforhodamine B assay. The note with it: Homo sapiens, HepG2, 72 h; read-out: IC50. The test is classed as functional, cell-based. In short, it runs like this: as §1
Test [2] concerns Huh-7. The test can be described thus: Induction of apoptosis in human HuH7 cells assessed as nuclear condensation at 10 uM after 48 hrs by Hoechst 33258 staining-based immunofluorescence microscopy. The class given is functional, cell-based. The gist of the method:
(§2)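 Cells on coverslips were incubated overnight, then treated with 10 µM compound or DMSO for 48 h. They were washed in ice-cold PBS, fixed in cold methanol for 10 min, and stained with 1 µg/mL Hoechst 33258 for 5 min in the dark. Nuclei were examined by fluorescence microscopy with a 40x objective.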

The subject of test [3] is Huh-7. The test can be described thus: Induction of apoptosis in human HuH7 cells assessed as horseshoe nuclear structure at 10 uM after 48 hrs by Hoechst 33258 staining-based immunofluorescence microscopy. The class given is functional, cell-based. In short, it runs like this: as §2
The subject of test [4] is Huh-7. The test can be described thus: Induction of cell cycle arrest in human HuH7 cells assessed as accumulation at subG1 phase at 10 uM after 24 to 48 hrs by propidium iodide staining based FACS analysis. The class given is functional. The gist of the method:
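Huh7 cells were seeded at 300,000 per 100-mm dish. After 24 h they were treated with 10 µM compound or DMSO for 24 h and 48 h. Cells were trypsinized, fixed in ice-cold 70% ethanol and stored at −20 °C. They were then stained with propidium iodide and cell-cycle distribution, including SubG1, was read by flow cytometry.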

The nature of test [5]: Cytotoxicity against human Hep3B cells assessed as growth inhibition after 72 hrs by sulforhodamine B assay. The note with it: Homo sapiens, Hep3B, 72 h; read-out: IC50. The test is classed as functional, cell-based, Hep 3B2. The gist of the method:
as §1

A short description of test [6]: Cytotoxicity against human FOCUS cells assessed as growth inhibition after 72 hrs by sulforhodamine B assay. Conditions: Homo sapiens, FOCUS, 72 h; read-out: IC50. The test is classed as functional, cell-based. In short, it runs like this:
as §1

Test [7] in a line: Cytotoxicity against human Mahlavu cells assessed as growth inhibition after 72 hrs by sulforhodamine B assay. The class given is functional, cell-based. Conditions: Homo sapiens, Mahlavu, 72 h; read-out: IC50. In short, it runs like this: as §1
Test [8] is described as follows: Cytotoxicity against human HuH7 cells assessed as growth inhibition after 72 hrs by sulforhodamine B assay. The class given is functional, cell-based, Huh-7. Conditions: Homo sapiens, Huh-7, 72 h; read-out: IC50. The gist of the method:
as §1

Test [9] is described as follows: Cytotoxicity against human HCT116 cells assessed as growth inhibition after 72 hrs by sulforhodamine B assay. The note with it: Homo sapiens, HCT-116, 72 h; read-out: IC50. The class given is functional, cell-based, HCT-116. The gist of the method: as §1
Test [10] deals with Huh-7. The test can be described thus: Cytotoxicity against human HuH7 cells assessed as cell impedance at IC25 to IC100 measured every 30 mins for 72 hrs by RT-CES assay. The note with it: TDE = time-dependent effect. The test is classed as functional, cell-based. In short, it runs like this: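 Huh7 cells were seeded at 1000–5000 cells/well on electrode plates. […] Impedance was read as cell index every 10 min for the first 24 h, then every 30 min, over 72 h. Data were normalized to DMSO; inhibition (%) = [1 − (CI treated/CI DMSO)] × 100. Each experiment was run at least three times.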

A further test has as its system MCF7. The test can be described thus: Cytotoxicity against human MCF7 cells assessed as growth inhibition after 72 hrs by sulforhodamine B assay. Conditions: Homo sapiens, MCF7, 72 h; read-out: IC50. The test is classed as functional, cell-based. The gist of the method:
as §1

`CC(c1ccc(-c2ccccc2)c(F)c1)c1nnc2n1N=C(c1ccc(Cl)cc1)CS2` (stereo not drawn): the IC50 (usually the midpoint of a concentration-inhibition curve) in test [1] was determined as 3.8 µM; in the test on HepG2, 6.7 µM; in test [5] it was 3.8 µM; in [6], 5 µM; in test [7] it was 6.1 µM; in test [8], 3.9 µM. Besides, the IC50 turned out to be 7.8 µM in test [9] and 8.7 µM with MCF7. The result in the test with Huh-7 [2], in the test with Huh-7 [3] and in the test on Huh-7 [4] was Active. For the same compound, the Activity result in the test on Huh-7 [10] was “tde”.

Consider `COc1ccc(C2=Nn3c(nnc3C(C)c3ccc(-c4ccccc4)c(F)c3)SC2)cc1` (stereo not drawn), for which the IC50 worked out at 6.7 µM in test [1]; 4.2 µM in the test on HepG2; 3.5 µM in test [5]; 4.4 µM in [6]; 5.8 µM in [7]; 4.3 µM in [8]. The IC50 in [9] stood at 4.4 µM; in the test on MCF7, 2.6 µM. Further, the result with Huh-7 [2], in the test with Huh-7 [3] and in the test on Huh-7 [4] was Active. The Activity entry in the test with Huh-7 [10] is “tde”.

For `CC(C)Cc1ccc(C(C)c2nnc3n2N=C(c2ccc(Br)cc2)CS3)cc1` (stereo not drawn), the IC50 in [1] was 10.1 µM; in the test on HepG2, 6.4 µM; in [5], 8.3 µM; in test [6], 5.9 µM; in test [7], 8.9 µM; in test [8] it was 4.9 µM. The IC50 in test [9] stood at 7.1 µM; in the test on MCF7 it was 9.4 µM. For the same compound, the outcome in the test with Huh-7 [2], in the test with Huh-7 [3] and in the test with Huh-7 [4] was Active. Also, in the test on Huh-7 [10], the Activity entry is “tde”.

Regarding `CC(c1ccc(-c2ccccc2)c(F)c1)c1nnc2n1N=C(c1ccc([N+](=O)[O-])cc1)CS2` (stereo not drawn), the IC50 in test [1] worked out at 7.1 µM; in the test on HepG2, 4.3 µM; in test [5] it was 2.9 µM; in test [6], 3.5 µM; in test [7], 9.4 µM; in [8], 4.3 µM. For the same compound, the IC50 in test [9] worked out at 7.1 µM; in the test on MCF7, 7.8 µM. In addition, the outcome with Huh-7 [2] and with Huh-7 [3] was inactive. The Activity entry in the test with Huh-7 [10] is “tde”.

Consider `CC(C)Cc1ccc(C(C)c2nnc3n2N=C(c2ccc(OC(F)(F)F)cc2)CS3)cc1` (stereo not drawn), for which the IC50 in test [1] was determined as 6.8 µM; in the test with HepG2, 9.7 µM; in test [5], 6.4 µM; in test [6], 8.8 µM; in test [7], 9.1 µM; in [8], 3.6 µM. The half-maximal inhibitory concentration (IC50) in test [9] was 3 µM; in the test with MCF7 it was 1.1 µM. The outcome in the test with Huh-7 [2] and in the test on Huh-7 [3] was Active. Besides, the Activity entry with Huh-7 [10] is “tde”.
